From PubChem BioAssay
SENP1 inh: blocks the human SENP1 SUMO protease catalytic domain; Q9P0U3; recombinant SENP1 catalytic domain, CyPet-SUMO1-YPet FRET cleavage; inhibition, % at 10 µM; hit rate 0.21% among 360,000; AID 624204;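 active means inhibition at least 30% at 10 µM, raw YFP signal under a set limit, fluorescence ratio 0.5 to 1.5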
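Assay system: hSENP1 catalytic domain, recombinant. Amount: SENP1 enzyme, 20 pM final. Schedule: 50 min reaction, RT, dark. Technique: FRET, CFP and YFP emission. Control set: no-enzyme wells low, DMSO-plus-enzyme wells high control.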
ATG4B inhibitor: inhibitors of human ATG4B cysteine protease. hit rate 0.51% among 340,000. Q9Y4P1. inhibition, % at 8.33 µM. ATG4B cleavage of LC3-PLA2, NBD-HPC fluorescence, 1 h. AID 504462; in the data active means inhibition above about 40%
Target sequence (Q9Y4P1 whole entry, looked up): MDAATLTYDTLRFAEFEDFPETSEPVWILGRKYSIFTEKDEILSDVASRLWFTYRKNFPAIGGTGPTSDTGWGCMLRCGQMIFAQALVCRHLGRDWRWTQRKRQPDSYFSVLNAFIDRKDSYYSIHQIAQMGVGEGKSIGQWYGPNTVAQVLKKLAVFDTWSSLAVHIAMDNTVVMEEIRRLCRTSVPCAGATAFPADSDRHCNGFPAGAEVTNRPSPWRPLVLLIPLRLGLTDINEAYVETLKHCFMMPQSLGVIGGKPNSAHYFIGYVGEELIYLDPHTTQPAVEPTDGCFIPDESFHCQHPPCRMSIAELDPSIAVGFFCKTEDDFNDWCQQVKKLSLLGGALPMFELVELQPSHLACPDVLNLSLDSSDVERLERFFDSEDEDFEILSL
Rpn11 block: Rpn11 (human) deubiquitinase inhibition; human 26S proteasome, Ub4-pepOG fluorescence polarization; 20S core pre-blocked with epoxomicin; inhibition, % at 20 µM; O00487; hit rate 0.59% among 360,000;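 active means inhibition at 20 µM, scaled to each plate's controls, above about 33%, limit read from the data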
Target sequence (O00487 whole entry, looked up): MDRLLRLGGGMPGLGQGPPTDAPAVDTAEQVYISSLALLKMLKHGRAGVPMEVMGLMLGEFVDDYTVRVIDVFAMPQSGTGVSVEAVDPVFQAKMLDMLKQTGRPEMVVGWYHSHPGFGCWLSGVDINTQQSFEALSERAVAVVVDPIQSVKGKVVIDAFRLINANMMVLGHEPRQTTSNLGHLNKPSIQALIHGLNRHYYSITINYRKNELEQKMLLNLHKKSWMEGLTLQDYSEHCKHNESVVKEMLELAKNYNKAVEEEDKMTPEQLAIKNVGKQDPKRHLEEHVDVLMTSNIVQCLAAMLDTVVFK
TPT1 inhibitor: inhibitors of Candida albicans tRNA 2'-phosphotransferase TPT1. recombinant caTPT1, FP RNA substrate dephosphorylation. AID 1962. hit rate 0.81% among 300,000. inhibition, % at 5 µM;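 active means inhibition above the mean of all tested compounds plus 3 SD, set per screening campaign, cut at about 24% in these data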
CSN inh: blocks human CSN-mediated cullin deneddylation; Purified CSN, SCF-Nedd8-OG deneddylation, fluorescence polarization; inhibition, % at 12.5 µM; hit rate 0.38% among 360,000; AID 651999;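 active means pattern-corrected inhibition above about 35%, with an unprinted fluorescence ratio check between 0.5 and 1.5, limit read from the data, passing the limit was not always enough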
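Assay system: purified human Csn5 enzyme expressed in HEK293T cells; Input: 0.24 nM Csn5 enzyme, final concentration; Reagent: 10 nM SCFSkp2-Nedd8OG; Compound dosing: 12.5 µM single point; Times: reaction 90 min, room temperature; Technique: fluorescence polarization readout.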
HNF4A DNA FP: change in binding of human HNF4 alpha to DNA; HNF4a-FITC DNA binding, fluorescence polarization, 1 h; activity change, % at 10 µM; hit rate 0.3% among 360,000; in the data active means activity change above about 30%, passing the limit was not always enough
Large screens that a line does not name were inactive. Hits are enriched below; roughly 2% of the tested compounds scored in any of these assays.

COc1ccc(C)cc1N(CC(=O)N1CCCC1)S(C)(=O)=O	CSN inh 70
CCOc1ccc(Nc2ccc(N)c(S(=O)(=O)O)c2)cc1	none (no result: TPT1 inhibitor)
COc1ccc(CN(CCN(C)C)c2ccccn2)cc1	none
Nc1nn(-c2cccc(F)n2)cc1-c1ccccc1	HNF4A DNA FP 39 (no result: TPT1 inhibitor)
COc1cc2c(cc1OC)-c1c(OC)c(OC)cc3ccnc(c13)C2=O	SENP1 inh 60
CCOc1ccc(S(=O)(=O)Nc2nc3ccccc3nc2-n2ccc(=NC(=O)c3cccs3)cc2)cc1	CSN inh 46 (not shown: Rpn11 block)
C#CCOCCOCCOCCNc1nc(N2CCN(C(=O)CCCCCCCCCCNC(=O)[C@@H](CCSC)n3cc(CCO)nn3)CC2)nc(N2CCN(C(=O)CCCCCCCCCCNC(=O)[C@H](CCCN=C(N)N)n3cc(C[C@@H](C)CC)nn3)CC2)n1	ATG4B inhibitor 46, Rpn11 block 118, CSN inh 131
O=C1c2ccccc2NC(c2cccc(Cl)c2)N1N=C1CCCCCC1 (stereo not given)	CSN inh 57
O=C(O)c1cc(-c2ccccc2)nc2nc(N3CCCCC3)sc12	none (no result: SENP1 inh, ATG4B inhibitor, Rpn11 block, CSN inh, HNF4A DNA FP)
CCc1nc2c(OCc3ccc(C(=O)N(C)C)cc3)cccn2c1N(C)C(=O)Nc1ccccc1OC	none (no result: ATG4B inhibitor, TPT1 inhibitor)
Nc1nn(-c2cccc(F)n2)cc1-c1ccc(Cl)cc1	none (no result: TPT1 inhibitor)
Cc1[nH]nc2c1C(c1ccc(OC(=O)c3ccco3)cc1)C(C#N)=C(N)O2 (stereo not given)	ATG4B inhibitor 54
O=c1cc(-c2ccccc2)ss1	none (no result: TPT1 inhibitor)
c1ccc(-c2nccc(-c3ccc(-n4cnc5ccccc54)cc3)n2)cc1	CSN inh 73
C=CCNc1nc(-c2ccc(Cl)cc2)cs1	none
Cc1c(CCC(=O)O)c(=O)oc2cc3occ(-c4ccc(F)cc4)c3cc12	none
Cc1sc2ncn(CC(=O)NCCCC(=O)N3CCN(c4ccccc4)CC3)c(=O)c2c1C	CSN inh 76
Cc1ccc(NC(=O)C2CCCN2S(=O)(=O)c2ccc3c(c2)n(C)c(=O)c(=O)n3C)c(C)c1 (stereo not given)	none
CC[C@@]12C(=O)N(c3cccc(F)c3)C(=O)N1[C@H](c1ccc(Br)cc1)[C@@H]1C(=O)N(C(C)(C)C)C(=O)[C@@H]12	none
CC1(C)OC(c2ccccc2)=C/C(=C/C=C2C(=O)c3ccccc3C2=O)O1	SENP1 inh 95, HNF4A DNA FP 84
N=C1SC(CC(=O)Nc2ccccc2[N+](=O)[O-])C(=O)N1c1ccccc1 (stereo not given)	none
COC(=O)c1ccc(NC(=O)CCn2c(=O)oc3ccccc32)cc1	none
O=C(O)c1cccc(N2C(=O)/C(=C/c3ccc([N+](=O)[O-])cc3)C=C2c2ccccc2)c1	SENP1 inh 32
COc1ccc(NC(=O)c2ccc(-c3c(C)noc3C)c3ccoc23)cc1	none (no result: ATG4B inhibitor, TPT1 inhibitor)
CN(CC(=O)Nc1cccc(F)c1)C(=O)c1ccc2c(c1)CC(c1ccccc1)OC2=O (stereo not given)	none (no result: TPT1 inhibitor)
Cc1ccc(Nc2nc(N)nc(CSc3nnnn3-c3ccccc3)n2)cc1	CSN inh 41
O=[N+]([O-])c1cccc(-c2ccc(/C=N/Nc3nc(N4CCCCC4)nc(N4CCCCC4)n3)o2)c1	none
O=C(N/N=C/c1ccc(O)c(Br)c1)c1cc2c(ccc3ccccc32)o1	none (no result: TPT1 inhibitor)
CN1C(=O)c2ccccc2NC(=O)[C@]12O[C@@H]2c1cccc(O)c1	TPT1 inhibitor 24
O=C(O)CC[C@@H](C(=O)O)N1C(=O)c2ccccc2C1=O	none
CC(=O)N(C)C[C@@H]1Oc2ncc(C#Cc3ccc(F)cc3)cc2C(=O)N([C@@H](C)CO)C[C@H]1C	none (no result: ATG4B inhibitor, TPT1 inhibitor)
COc1ncnc2c1NC1=C(S2)C(=NCCC(=O)O)CC(C)(C)C1	SENP1 inh 52
Cc1cccc(C(=O)Nc2ccccc2C(=O)NCc2ccco2)c1	none
COc1ccc(-n2[nH]c3c(cnc4ccccc43)c2=O)cc1	none (no result: ATG4B inhibitor, TPT1 inhibitor)
COC(=O)c1ccc(CSc2nc3scc(-c4cccs4)c3c(=O)[nH]2)o1	ATG4B inhibitor 54
CCC(=O)N(C)C[C@@H]1Oc2ncc(Br)cc2C(=O)N([C@H](C)CO)C[C@H]1C	none (no result: ATG4B inhibitor, TPT1 inhibitor)
C[C@@H]1CN([C@H](C)CO)C(=O)CCCn2cc(nn2)CO[C@H]1CN(C)S(=O)(=O)c1ccccc1F	none (no result: ATG4B inhibitor, TPT1 inhibitor)
C=CC[C@H]1C(C(=O)OCC)=CC[C@@H](c2ccccc2)N1S(=O)(=O)c1ccc(C)cc1	none (no result: ATG4B inhibitor, TPT1 inhibitor)
CNC(=S)NNC(=O)CNc1ccc(C)c(Cl)c1	HNF4A DNA FP 53
Cc1ccc(C(=O)Nc2cccc(-c3cn4ccccc4n3)c2)cc1	CSN inh 35
CCOC(=O)c1cccc(N/C=C/C(=O)c2ccc(OC)c(OC)c2)c1	CSN inh 92
CC(C)(C)OC(=O)N1CCC(NC(=O)c2[nH]c(C(F)(F)F)nc2-c2ccccc2)CC1	none (no result: ATG4B inhibitor, TPT1 inhibitor)
COc1cc(C2C(C(C)=O)=C(O)C(=O)N2c2ccc(Br)cn2)ccc1O (stereo not given)	none
COc1ccc2c(C)cc(SCC(=O)NC3CCCCC3)nc2c1	none (no result: TPT1 inhibitor)
Cn1c(SCC(=O)c2ccc3c(c2)Cc2ccccc2-3)nnc1-c1ccccc1	CSN inh 74
COc1cc2c(cc1OC)CN(c1nc(-c3cccnc3)nc3ccccc13)CC2	CSN inh 37
O=C1NC(=S)S/C1=C\c1ccc(SCc2ccco2)o1	ATG4B inhibitor 67, Rpn11 block 182, TPT1 inhibitor 90
CCN(CC)c1ccc2c(-c3ccc(S(=O)(=O)O)cc3S(=O)(=O)[O-])c3ccc(=[N+](CC)CC)cc-3oc2c1	SENP1 inh 34
O=c1[nH]c2cc3c(cc2cc1C(c1nnnn1C1CCCCC1)N1CCSCC1)OCCO3 (stereo not given)	CSN inh 37
CCCCCCN1C[C@H](n2cc(COC(=O)c3ccccc3)nn2)[C@@H](O)C[C@@H]1c1ccc(C)cc1	none (no result: ATG4B inhibitor, TPT1 inhibitor)
O=C(NC(c1ccc(Cl)cc1)c1cc(Cl)c2cccnc2c1O)c1cccnc1 (stereo not given)	SENP1 inh 62
CCCn1c(N)c(N(CCOC)C(=O)c2cc(C)cc(C)c2)c(=O)[nH]c1=O	HNF4A DNA FP 35
N#Cc1ccc(-c2ccc(F)cc2)nc1SCC(=O)Nc1sc2c(c1C#N)CCC2	TPT1 inhibitor 26
COCCn1c(=O)c2ccccc2c2ccccc2c1=O	none
O=C(NN=Cc1c(O)ccc2ccccc12)c1ccncc1	none (not shown: Rpn11 block, TPT1 inhibitor)
